The source made the active and inactive calls. No cut-off for these calls is given here.
Target: T1, Glutamate NMDA receptor; Grin1/Grin2a (Rattus norvegicus) (UniProt P35439+Q00959)
Assay: Potency index, ratio of TCN-201 IC50 to compound IC50 for rat GluN1A/GluN2A receptor expressed in Xenopus laevis oocytes
Format: cell-based

| Ratio IC50 | Compound |
| --- | --- |
| 2.5 | O=C(NNC(=O)c1ccc(CNS(=O)(=O)c2cccc(Br)c2)cc1)c1ccccc1 |

Target: Glutamate NMDA receptor; Grin1/Grin2a (Rattus norvegicus, UniProt P35439+Q00959)
Assay: Antagonist activity at rat GluN1A/GluN2A receptor expressed in Xenopus laevis oocytes assessed as inhibition of glutamate/glycine-induced channel current at -70 mV holding potential by two electrode voltage clamp method
Format: cell-based
In short: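 Oocytes (stage V, defolliculated) coinjected with 0.8 ng GluN1a and 0.8 ng GluN2A cRNA. TEVC at room temperature, holding −70 mV, perfusion with Ba2+-Ringer (10 HEPES, 90 NaCl, 1 KCl, 1.5 BaCl2 mmol/L, pH 7.4). Currents evoked by glutamate plus glycine. Compounds diluted from 10 mM DMSO stocks into agonist solution, 1 nM to 10 µM final. n = 5 oocytes per concentration. Logistic fit with minimum 0% and maximum 100%; x0 taken as the half-maximal inhibition.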

| IC50 | Compound |
| --- | --- |
| 512 nM | O=C(NNC(=O)c1ccc(CNS(=O)(=O)c2ccc(F)c(Cl)c2)cc1)c1ccccc1 |
| 204 nM | O=C(NNC(=O)c1ccc(CNS(=O)(=O)c2cccc(Br)c2)cc1)c1ccccc1 |

Target: Glutamate NMDA receptor; Grin1/Grin2b (Rattus norvegicus) (UniProt P35439+Q00960)
Assay: Antagonist activity at rat GluN1A/GluN2B receptor expressed in Xenopus laevis oocytes assessed as inhibition of glutamate/glycine-induced channel current at 10 uM at -70 mV holding potential by two electrode voltage clamp method
Format: cell-based
In short: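 Oocytes were injected with GluN1a and GluN2B cRNA and recorded by TEVC with glutamate/glycine activation. Compounds tested at 10 µM, n = 5. One-way ANOVA with Tukey post hoc test.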

| inhibition | Compound |
| --- | --- |
| inactive | O=C(NNC(=O)c1ccc(CNS(=O)(=O)c2ccc(F)c(Cl)c2)cc1)c1ccccc1 |
| inactive | O=C(NNC(=O)c1ccc(CNS(=O)(=O)c2cccc(Br)c2)cc1)c1ccccc1 |

Target: T1, Glutamate NMDA receptor; Grin1/Grin2a (Rattus norvegicus)
Assay: Antagonist activity at rat GluN1A/GluN2A receptor expressed in Xenopus laevis oocytes assessed as inhibition of glutamate/glycine-induced channel current at 500 nM at -70 mV holding potential by two electrode voltage clamp method relative to TCN-201
Format: cell-based
In short: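 GluN1a/GluN2A-coinjected oocytes (0.8 ng of each cRNA) under TEVC at −70 mV and room temperature, perfused with Ba2+-Ringer at pH 7.4. 10 µM (S)-glutamate and 10 µM glycine open the channel. Compound at 500 nM final (from 10 mM DMSO stock) in agonist solution. Current inhibition compared with the lead. At least five oocytes each. One-way ANOVA with Tukey post hoc test.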

| Compound | fold change (FC) |
| --- | --- |
| O=C(NNC(=O)c1ccc(CNS(=O)(=O)c2ccc([N+](=O)[O-])cc2)cc1)c1ccccc1 | 0.002 |
| O=C(NNC(=O)c1ccc(CNS(=O)(=O)c2cccnc2)cc1)c1ccccc1 | 0.151 |
| COc1cccc(S(=O)(=O)NCc2ccc(C(=O)NNC(=O)c3ccccc3)cc2)c1 | -0.062 |
| O=C(NNC(=O)c1ccc(CNS(=O)(=O)c2ccc(Cl)cc2)cc1)c1ccccc1 | 0.279 |
| O=C(NNC(=O)c1ccc(CNS(=O)(=O)c2ccc(Br)cc2)cc1)c1ccccc1 | 0.315 |
| O=C(NNC(=O)c1ccc(CNS(=O)(=O)c2cccs2)cc1)c1ccccc1 | 0.529 |
| O=C(NNC(=O)c1ccc(CNS(=O)(=O)c2ccc(F)cc2)cc1)c1ccccc1 | 0.103 |
| O=C(NNC(=O)c1ccc(CNS(=O)(=O)c2cccc(Cl)c2)cc1)c1ccccc1 | 1.21 |
| O=C(NNC(=O)c1ccc(CNS(=O)(=O)c2cccc(F)c2)cc1)c1ccccc1 | 0.818 |
| O=C(NNC(=O)c1ccc(CNS(=O)(=O)c2cccc(Br)c2)cc1)c1ccccc1 | 1.27 |

More lines, now with the values ahead:

| fold change (FC) | Compound |
| --- | --- |
| 0.051 | O=C(NNC(=O)c1ccc(CNS(=O)(=O)c2ccc(I)cc2)cc1)c1ccccc1 |
| 0.283 | O=C(O)c1ccc(S(=O)(=O)NCc2ccc(C(=O)NNC(=O)c3ccccc3)cc2)cc1 |
| 0.045 | O=C(NNC(=O)c1ccc(CNS(=O)(=O)c2ccccc2Br)cc1)c1ccccc1 |
| 0.397 | O=C(NNC(=O)c1ccc(CNS(=O)(=O)c2ccccc2[N+](=O)[O-])cc1)c1ccccc1 |
| -0.092 | O=C(NNC(=O)c1ccc(CNS(=O)(=O)c2ccccc2Cl)cc1)c1ccccc1 |
| 0.151 | N#Cc1cccc(S(=O)(=O)NCc2ccc(C(=O)NNC(=O)c3ccccc3)cc2)c1 |
| 0.379 | Nc1ccc(S(=O)(=O)NCc2ccc(C(=O)NNC(=O)c3ccccc3)cc2)cc1 |
| 0.019 | O=C(NNC(=O)c1ccc(CNS(=O)(=O)c2ccccc2F)cc1)c1ccccc1 |
| 1.19 | O=C(NNC(=O)c1ccc(CNS(=O)(=O)c2cccc(I)c2)cc1)c1ccccc1 |
| 0.351 | O=C(NNC(=O)c1ccc(CNS(=O)(=O)c2ccccc2)cc1)c1ccccc1 |
| 0.28 | Cc1cccc(S(=O)(=O)NCc2ccc(C(=O)NNC(=O)c3ccccc3)cc2)c1 |
| 0.161 | O=C(NNC(=O)c1ccc(CNS(=O)(=O)c2cccc([N+](=O)[O-])c2)cc1)c1ccccc1 |

From ChEMBL document CHEMBL4007431, “Systematic variation of the benzenesulfonamide part of the GluN2A selective NMDA receptor antagonist TCN-201” (Eur J Med Chem, 2017)
